In ChEMBL document CHEMBL4024792, “(N-Hydroxycarbonylbenylamino)quinolines as Selective Histone Deacetylase 6 Inhibitors Suppress Growth of Multiple Myeloma in Vitro and in Vivo” (J Med Chem, 2018):
The source made the active and inactive calls. No cut-off for these calls is given here.

Tests used:
NCI-H929 [1] = assay: Cell cycle arrest in human NCI-H929 cells assessed as accumulation at S phase at 5 uM after 24 hrs by propidium iodide staining based flow cytometry (reference value: 13.5%); format: functional
U-266 [2] = assay: Cell cycle arrest in human U266 cells assessed as accumulation at S phase at 5 uM after 24 hrs by propidium iodide staining based flow cytometry (reference value: 14.05%); format: functional
NCI-H929 [3] = assay: Cell cycle arrest in human NCI-H929 cells assessed as accumulation at sub-G1 phase at 5 uM after 24 hrs by propidium iodide staining based flow cytometry (reference value: 5.59%); format: functional
[4] = Apparent permeability from apical to basolateral side in human Caco2 cells assessed as drug recovery at 10 uM after 2 hrs by LC-MS/MS analysis; format: ADME, cell-based; conditions: Caco-2, read-out: Drug recovery
Method in brief: (§1)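 Caco-2 cells seeded at 8.4 × 10^4 cells/cm2 on polycarbonate inserts for 21 days. For A→B, donor was apical (HBSS/MES pH 6.5, 10 µM compound) and receiver basolateral (HBSS/HEPES pH 7.4). For B→A, donor was basolateral (HBSS/HEPES pH 7.4, 10 µM) and receiver apical (HBSS/MES pH 6.5). Incubated at 37 °C for 2 h. Receiver sampled at 30, 60, 90 and 120 min, donor at 0 and 120 min.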

RPMI-8226 [5] = assay: Antitumor activity against human RPMI8226 cells xenografted in nude mouse assessed as tumor growth inhibition at 30 mg/kg, iv or ip administered for 5 days followed by 2 days off for 35 days relative to control; format: functional; conditions: read-out: TGI
Method in brief: (§2)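 RPMI 8226 cells (1 × 10^7) implanted s.c. in eight-week-old male nude mice. At mean tumor volume 200 mm3, mice randomized into four groups (n = 8). Caliper measurement every 3–4 days, volume L×W²/2. %TGI computed from treated versus control volume changes relative to time 0.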

[6] = Apparent permeability from apical to basolateral side in human Caco2 cells at 10 uM after 2 hrs by LC-MS/MS analysis; format: ADME, cell-based; conditions: Caco-2; method in brief: as §1
NCI-H929 [7] = assay: Cell cycle arrest in human NCI-H929 cells assessed as accumulation at G2/M phase at 5 uM after 24 hrs by propidium iodide staining based flow cytometry (reference value: 31.63%); format: functional
RPMI-8226 [8] = assay: Cell cycle arrest in human RPMI8226 cells assessed as accumulation at S phase at 5 uM after 24 hrs in presence of bortezomib by propidium iodide staining based flow cytometry (reference value: 19.53%); format: functional
U-266 [9] = assay: Cell cycle arrest in human U266 cells assessed as accumulation at S phase at 5 uM after 24 hrs in presence of bortezomib by propidium iodide staining based flow cytometry (reference value: 14.05%); format: functional
RPMI-8226 [10] = assay: Cell cycle arrest in human RPMI8226 cells assessed as accumulation at sub-G1 phase at 5 uM after 24 hrs in presence of bortezomib by propidium iodide staining based flow cytometry (reference value: 12.25%); format: functional
NCI-H929 [11] = assay: Cell cycle arrest in human NCI-H929 cells assessed as accumulation at G0/G1 phase at 5 uM after 24 hrs by propidium iodide staining based flow cytometry (reference value: 49.39%); format: functional
RPMI-8226 [12] = assay: Induction of apoptosis in human RPMI8226 cells at 5 uM after 24 hrs by Annexin V/propidium iodide staining based flow cytometry; format: functional, cell-based
Mus musculus = assay: Toxicity in nude mouse xenografted with human RPMI8226 cells assessed as change in body weight at 30 mg/kg, iv or ip administered for 5 days followed by 2 days off for 35 days cotreated with bortezomib; format: organism-based; conditions: in vivo
Method in brief: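 Male 8-week nude mice implanted sc with 1×10^7 RPMI 8226 cells, randomized at ~200 mm3 (n = 8). […] Vehicle: 0.5% EtOH/0.5% Cremophor in 5% dextran.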

[13] = Half life in beagle dog hepatocytes at 10 uM by LC-MS/MS analysis; format: ADME, cell-based, Canis lupus familiaris, Hepatocyte
Method in brief: (§3)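 Substrate depletion in cryopreserved hepatocytes (male SD rat, male beagle dog, human). Compound at 10 µM incubated at 37 °C for up to 4 h. Cell density approximately 0.5 × 10^6 hepatocytes/well for rat and dog, 0.24 × 10^6/well for human. Half-life and CLint derived from depletion; % remaining at 60 min also reported.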

RPMI-8226 [14] = assay: Antitumor activity against human RPMI8226 cells xenografted in nude mouse assessed as tumor growth inhibition at 30 mg/kg, iv or ip administered for 5 days followed by 2 days off for 35 days cotreated with bortezomib relative to control; format: functional; conditions: read-out: TGI; method in brief: as §2
RPMI-8226 [15] = assay: Cell cycle arrest in human RPMI8226 cells assessed as accumulation at G0/G1 phase at 5 uM after 24 hrs in presence of bortezomib by propidium iodide staining based flow cytometry (reference value: 44.67%); format: functional
RPMI-8226 [16] = assay: Cell cycle arrest in human RPMI8226 cells assessed as accumulation at G2/M phase at 5 uM after 24 hrs in presence of bortezomib by propidium iodide staining based flow cytometry (reference value: 23.94%); format: functional
[17] = Half life in Sprague-Dawley rat hepatocytes at 10 uM by LC-MS/MS analysis; format: ADME, cell-based, Hepatocyte; method in brief: as §3

## O=C(NO)c1ccc(CNc2cccc3cccnc23)cc1
NCI-H929 [1]
  Activity: 8.55%
U-266 [2]
  Activity: 6.12%
NCI-H929 [3]
  Activity: 24.71%
[4]
  recovery at 2 h, 10 µM: 72.2%
RPMI-8226 [5]
  inhibition in vivo at 30 mg/kg: 60.4%
[6]
  Papp A→B at 2 h, 10 µM: 24 ×10⁻⁶ cm/s
NCI-H929 [7]
  Activity: 31.28%
RPMI-8226 [8]
  Activity: 2.46%
U-266 [9]
  Activity: 7.56%
RPMI-8226 [10]
  Activity: 84.18%
NCI-H929 [11]
  Activity: 35.59%
RPMI-8226 [12]
  Activity: Active
Mus musculus
  Activity: Non-Toxic
[13]
  half-life at 10 µM: 1.97 h
RPMI-8226 [14]
  inhibition in vivo at 30 mg/kg: 86.2%
RPMI-8226 [15]
  Activity: 6.3%
RPMI-8226 [16]
  Activity: 2.33%
[17]
  half-life at 10 µM: 0.93 h
